This passage reports Activity, EC50 and IC50 results from ChEMBL document CHEMBL5104221, “ATP Mimetic Attack on the Nucleotide-Binding Domain to Overcome ABC Transporter Mediated Chemoresistance” (ACS Med Chem Lett, 2022).

Active and inactive are the calls of the source. The rule behind the calls is not given here.

One series relates to HCT116tax. Kind of series: Cytotoxicity against paclitaxel-resistant human HCT116tax cells assessed as reduction on cell viability at 100 to 200 uM incubated for 48 hrs in presence of paclitaxel by MTT assay. The conditions noted are these: dose 100-200 µM. In kind it is functional, cell-based.
The subject of series [1] is HCT-116. Kind of series: Cytotoxicity against in human HCT-116 cells overexpressing human BCRP assessed as DNA damage by measuring fluorescence intensity at 100 uM incubated for 30 mins by Hoechst 33342 staining accumulation assay. Format: functional, cell-based. In outline:
(§1)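 Hoechst 33342 retention measured in paclitaxel-resistant HCT116tax cells and in HCT116 cells transfected with MDR1- or BCRP-expressing plasmids. The dye was read by its blue fluorescence without washing. Tariquidar (1 μM) and sodium orthovanadate (500 μM) served as reference inhibitors. Accumulation is expressed relative to the vanadate-induced fluorescence difference, set as 100%.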

For series [2], the system named is HCT-116. Briefly: Cytotoxicity against human HCT-116 cells incubated for 48 hrs by MTT assay. Format: functional, cell-based. The conditions noted are these: HCT-116, 48 h. In outline: (§2)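 Wild-type HCT116 cells were exposed for 48 h in OptiMEM, with or without paclitaxel. Viability was read by MTT and normalised to wells containing 0.5% DMSO, taken as 100%.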
(Tetrazolium dyes change colour on reduction, which living cells bring about.)

The test system of series [3] is HCT-116. Kind of series: Cytotoxicity against human HCT-116 cells overexpressing human BCRP incubated for 48 hrs by MTT assay. In kind it is functional, cell-based. The conditions noted are these: HCT-116, 48 h.
Series [4] is described as follows: Cytotoxicity against paclitaxel-resistant human HCT116tax cells assessed as DNA damage by measuring fluorescence intensity incubated for 30 mins by Hoechst 33342 staining accumulation assay. In kind it is functional, cell-based. The following applies: 0.5 h. In outline:
as §1

Series [5] concerns HCT-116. Kind of series: Cytotoxicity against human HCT-116 cells assessed as reduction on cell viability at 100 uM incubated for 48 hrs in presence of paclitaxel by MTT assay. Format: functional, cell-based. The gist of the method:
as §2

Series [6] concerns HCT-116. Briefly: Cytotoxicity against human HCT-116 cells overexpressing human MDR1 assessed as DNA damage by measuring fluorescence intensity at 100 uM incubated for 30 mins by Hoechst 33342 staining accumulation assay. Format: functional, cell-based. The gist of the method: as §1
Series [7] can be described thus: Cytotoxicity against paclitaxel-resistant human HCT116tax cells incubated for 48 hrs by MTT assay. In kind it is functional, cell-based.
Series [8] in a line: Cytotoxicity against human HEK293 cells incubated for 48 hrs by MTT assay. In kind it is toxicity, cell-based.
The test system of series [9] is HCT-116. Kind of series: Cytotoxicity against human HCT-116 cells overexpressing human MDR1 incubated for 48 hrs by MTT assay. In kind it is functional, cell-based. The following applies: HCT-116, 48 h.

For the compound `Nc1ncnc2c1ncn2COCCO`, the outcome in the series on HCT116tax, with HCT-116 [1], with HCT-116 [5] and in the series on HCT-116 [6] was Active. The EC50 (in the series with HCT-116 [2]; in the series with HCT-116 [3]; in [7]; in the series on HCT-116 [9]) was > 100 µM in each case. Moreover, the half-inhibitory concentration (IC50) (commonly the concentration needed to halve the response being measured) in [4] worked out at 7.3 µM. Moreover, the EC50 (usually the concentration giving half of the maximal effect) at 48 h in series [8] is > 100 µM.
Consider `CC(C)[C@@H]1NC(=O)[C@@H]2CCCN2C1=O`, for which the result with HCT116tax, in the series with HCT-116 [1], in the series on HCT-116 [5] and in the series with HCT-116 [6] was Active. The half-maximal effective concentration (EC50) (in the series with HCT-116 [2]; with HCT-116 [3]; in series [7]; in the series with HCT-116 [9]) was > 100 µM throughout. Moreover, in series [4], the IC50 was determined as 6.2 µM. Further, the EC50 at 48 h in [8] is > 100 µM.
`NC(=O)c1ncn([C@@H]2O[C@H](CO)[C@@H](O)[C@H]2O)c1N` [ACADESINE]: the outcome with HCT116tax, in the series on HCT-116 [1], in the series on HCT-116 [5] and in the series on HCT-116 [6] was Active. Moreover, the EC50 (with HCT-116 [2]; in the series on HCT-116 [3]; in [7]; in the series with HCT-116 [9]) was > 100 µM throughout. Moreover, the IC50 in [4] was found to be 5.3 µM. In addition, the EC50 at 48 h in series [8] is > 100 µM.
`Nc1ncnc2c1ncn2[C@@H]1O[C@H](COP(=O)(O)O)[C@@H](O)[C@H]1O` [ADENOSINE PHOSPHATE]: the outcome in the series with HCT116tax, in the series with HCT-116 [1], with HCT-116 [5] and in the series on HCT-116 [6] was Active. The EC50 (in the series with HCT-116 [2]; with HCT-116 [3]; in series [7]; with HCT-116 [9]) was > 100 µM each time. The IC50 in series [4] was 3.2 µM. Besides, the EC50 at 48 h in [8] was > 100 µM.
Take `NC(=O)c1ncn([C@@H]2O[C@H](CO)[C@@H](O)[C@H]2O)n1` [RIBAVIRIN]: the outcome with HCT116tax, with HCT-116 [1], in the series with HCT-116 [5] and in the series with HCT-116 [6] was Active. In addition, the EC50 (in the series with HCT-116 [2]; in the series on HCT-116 [3]; in series [7]; with HCT-116 [9]) was > 100 µM each time. In addition, the IC50 in series [4] came out at 5 µM. Besides, in [8], the EC50 at 48 h is > 100 µM.
With ORTHOVANADATE, the outcome with HCT-116 [1] and with HCT-116 [6] was Active.
